Measurements from ChEMBL document CHEMBL1772981, “Discovery of 2-arylbenzoxazoles as upregulators of utrophin production for the treatment of Duchenne muscular dystrophy” (J Med Chem, 2011).
Values after ≈ are worked out from the molar mass of the structure shown.

Tests used:
Mus musculus [1] = organism: Mus musculus; test: Activation of UTRN promoter in mouse H2K cells assessed as upregulation of UTRN production at 10 uM after 72 hrs by RT-PCR analysis; type: functional
Procedure, shortened: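 H2K cells were seeded at 25000 per well, left 24 h, then dosed for 72 h in 1% DMSO final. Total RNA was extracted and reverse transcribed. qPCR used an amplicon spanning the UTRN exon 3–4 boundary, with β-actin as the endogenous control, and was quantified by ΔΔCT. Values are % UTRN relative to DMSO control (=100), with P value.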

Mus musculus [2] = organism: Mus musculus; test: Activation of UTRN promoter in mouse H2K cells assessed as upregulation of UTRN production after 48 hrs by luciferase reporter linked assay; type: functional, cell-based
Procedure, shortened: (§1)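 H2K myoblasts stably carrying a utrophin (UTRN) promoter–luciferase reporter were plated 24 h before dosing and exposed to compound for 48 h. Luciferase was read by luminescence (Steady-Glo). The primary screen was at 10 μM and the secondary at six concentrations for EC50, both in triplicate. Non-EC50 values are % of the reference upregulator's maximum, given with the concentration at maximum.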

[3] = Half life in human liver microsomes; type: ADME, Microsome
[4] = Aqueous solubility of the compound by turbidimetry; type: physicochemical; details: buffer
Procedure, shortened: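 Turbidimetric aqueous solubility, reported as the final test compound concentration.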

[5] = Half life in mouse liver microsomes; type: ADME, Microsome
Mus musculus [6] = organism: Mus musculus; test: Activation of UTRN promoter in mouse H2K cells assessed as upregulation of UTRN production at 10 uM after 48 hrs by luciferase reporter linked assay; type: functional; procedure, shortened: as §1
Mus musculus [7] = organism: Mus musculus; test: Activation of UTRN promoter in mouse H2K cells assessed as upregulation of UTRN production at 30 uM after 48 hrs by luciferase reporter linked assay; type: functional; procedure, shortened: as §1
Mus musculus [8] = organism: Mus musculus; test: Activation of UTRN promoter in mouse H2K cells assessed as upregulation of UTRN production at 3 uM after 48 hrs by luciferase reporter linked assay; type: functional; procedure, shortened: as §1
Mus musculus [9] = test: Cmax in CD1 mouse at 10 mg/kg, ip; type: ADME, organism-based; design: dose 10 mg/kg, route intraperitoneal; details: in vivo
Procedure, shortened: (§2)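 Male CD1 mice were dosed i.p. at 10 mg/kg in 95% PBS containing 0.1% Tween 20 and 5% DMSO. Plasma was sampled at 5–360 or 5–480 min. AUC is in μg.min/mL. Half-life was not calculated where the log concentration–time plot lacked a linear region of at least three points.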

Mus musculus [10] = test: Tmax in CD1 mouse at 10 mg/kg, ip; type: ADME, organism-based; design: dose 10 mg/kg, route intraperitoneal; details: in vivo; procedure, shortened: as §2
Mus musculus [11] = test: Half life in CD1 mouse at 10 mg/kg, ip; type: ADME, organism-based; design: dose 10 mg/kg, route intraperitoneal; details: in vivo; procedure, shortened: as §2
Mus musculus [12] = test: AUC in CD1 mouse at 10 mg/kg, ip; type: ADME, organism-based, Plasma; design: dose 10 mg/kg, route intraperitoneal; details: in vivo; procedure, shortened: as §2
[13] = AUC in CD1 mouse at 50 mg/kg, ip; type: ADME, organism-based; design: dose 50 mg/kg, route intraperitoneal; details: plasma
Procedure, shortened: (§3)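 Male CD1 mice were given 50 mg/kg i.p. in 95% PBS with 0.1% Tween 20 and 5% DMSO. Plasma was sampled at 0.08, 0.25, 0.5, 1, 2, 4, 8 and 24 h in three animals, and values are the mean in ng/mL.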

[14] = Tmax in CD1 mouse at 50 mg/kg, ip; type: ADME, organism-based; design: dose 50 mg/kg, route intraperitoneal; details: in vivo; procedure, shortened: as §3
[15] = Cmax in CD1 mouse at 50 mg/kg, ip; type: ADME, organism-based; design: dose 50 mg/kg, route intraperitoneal; details: in vivo; procedure, shortened: as §3

Row | Compound | EC50 (Mus musculus [2]; Mus musculus, H2K, 48 h) | Activity (Mus musculus [6]) | further results
1 | CC(C)C(=O)Nc1ccc2nc(-c3ccc(Cl)c(Cl)c3)oc2c1 | 4 µM | – | Activity (Mus musculus [1]): 111.5%
2 | CCS(=O)(=O)c1ccc2oc(-c3ccc(Cl)c(Cl)c3)nc2c1 | 3 µM | – | Activity (Mus musculus [1]): 138.3%; half-life [3]: 1.75 h; solubility kinetic [4]: 3 µM (≈ 1.07 µg/mL); half-life [5]: 1.68 h
3 | CCS(=O)(=O)c1ccc2oc(-c3cccc(Cl)c3)nc2c1 | > 30 µM | – | –
4 | CCS(=O)(=O)c1ccc2oc(-c3cccc(Cl)c3Cl)nc2c1 | – | 40% | –
5 | CCS(=O)(=O)c1ccc2oc(-c3ccc(Cl)cn3)nc2c1 | > 30 µM | – | –
6 | CCS(=O)(=O)c1ccc2oc(-c3cccc(Cl)c3F)nc2c1 | > 10 µM | – | –
7 | CCS(=O)(=O)c1ccc2oc(-c3ccco3)nc2c1 | > 30 µM | – | –
8 | CCS(=O)(=O)c1ccc2oc(-c3cccs3)nc2c1 | – | – | Activity (Mus musculus [7]): 29%
9 | CCS(=O)(=O)c1ccc2oc(-c3ccc4c(c3)OCO4)nc2c1 | 4.2 µM | – | –
10 | CCS(=O)(=O)c1ccc2oc(-c3ccc4ccccc4n3)nc2c1 | – | – | Activity (Mus musculus [8]): 59%
11 | CCS(=O)(=O)c1ccc2oc(-c3cnc4ccccc4c3)nc2c1 | > 30 µM | – | –
12 | CCS(=O)(=O)c1ccc2oc(-c3cc4ccccc4cn3)nc2c1 | – | 63% | –
13 | CCS(=O)(=O)c1ccc2oc(-c3ccc4ncccc4c3)nc2c1 | 1.9 µM | – | –
14 | CCS(=O)(=O)c1ccc2oc(-c3ccc4nccnc4c3)nc2c1 | > 30 µM | – | –
15 | CCS(=O)(=O)c1ccc2oc(-c3cccc4ccccc34)nc2c1 | > 30 µM | – | –
16 | CCS(=O)(=O)c1ccc2oc(-c3ccc4sccc4c3)nc2c1 | – | 86% | half-life [3]: 0.983 h
17 | CCS(=O)(=O)c1ccc2oc(-c3ccc4c(c3)CCCC4)nc2c1 | – | 51% | –
18 | CCS(=O)(=O)c1ccc2oc(C3CCc4ccccc4C3)nc2c1 (stereo unspecified) | – | 32% | –
19 | CCS(=O)(=O)c1ccc2oc(-c3ccc4c(c3)CCC4)nc2c1 | 2.3 µM | – | half-life [3]: 0.333 h
20 | CCS(=O)(=O)c1ccc2oc(-c3ccc4occc4c3)nc2c1 | – | 73% | –
21 | CCS(=O)(=O)c1ccc2oc(-c3ccc4[nH]ccc4c3)nc2c1 | – | 81% | –

Row | Compound | EC50 (Mus musculus [2]; Mus musculus, H2K, 48 h) | Activity (Mus musculus [6]) | further results
22 | CCS(=O)(=O)c1ccc2oc(-c3ccc(-c4ccccc4)cc3)nc2c1 | > 30 µM | – | –
23 | CCS(=O)(=O)c1ccc2oc(-c3ccc(Oc4ccccc4)cc3)nc2c1 | > 30 µM | – | –
24 | CCS(=O)(=O)c1ccc2oc(-c3cccc(Oc4ccccc4)c3)nc2c1 | > 30 µM | – | –
25 | CCS(=O)(=O)c1ccc2oc(Cc3ccc4ccccc4c3)nc2c1 | > 30 µM | – | –
26 | CCS(=O)(=O)c1ccc2oc(/C=C/c3ccccc3)nc2c1 | – | 53% | –
27 | CCCc1nc2cc(S(=O)(=O)CC)ccc2o1 | – | 14% | –
28 | CCS(=O)(=O)c1ccc2oc(C3CCCCC3)nc2c1 | – | 25% | –
29 | CCCS(=O)(=O)c1ccc2oc(-c3ccc(Cl)cc3)nc2c1 | > 30 µM | – | –
30 | CS(=O)(=O)c1ccc2oc(-c3ccc(Cl)cc3)nc2c1 | – | 53% | –
31 | CC(C)S(=O)(=O)c1ccc2oc(-c3ccc(Cl)cc3)nc2c1 | 10.2 µM | – | –
32 | CC(C)S(=O)(=O)c1ccc2oc(-c3ccc(Cl)c(Cl)c3)nc2c1 | – | 45% | –
33 | NS(=O)(=O)c1ccc2oc(-c3ccc(Cl)cc3)nc2c1 | – | – | Activity (Mus musculus [7]): 60%
34 | O=S(=O)(O)c1ccc2oc(-c3ccc(Cl)cc3)nc2c1 | > 30 µM | – | –
35 | CCN(CC)S(=O)(=O)c1ccc2oc(-c3ccc(Cl)cc3)nc2c1 | – | 28% | –
36 | CCS(=O)(=O)c1ccc2nc(-c3ccc(Cl)cc3)oc2c1 | > 30 µM | – | –
37 | CCS(=O)(=O)c1ccc2nc(-c3ccc(Cl)c(Cl)c3)oc2c1 | 10.6 µM | – | –
38 | CS(=O)(=O)c1ccc2oc(-c3ccc4ccccc4c3)nc2c1 | – | – | Activity (Mus musculus [8]): 95%; half-life [5]: 0.557 h
39 | CCS(=O)(=O)c1ccc2oc(-c3ccccc3Cl)nc2c1 | – | – | Activity (Mus musculus [7]): 62%
40 | CCS(=O)(=O)c1ccc2oc(-c3ccc(Cl)cc3)nc2c1 | 5 µM | – | half-life [3]: 1.15 h; Cmax (Mus musculus [9]): 5650 ng/mL; solubility kinetic [4]: 10 µM (≈ 3.22 µg/mL); half-life [5]: 0.51 h; Tmax (Mus musculus [10]): 5 min; t1/2 (Mus musculus [11]): 2.18 h; AUC (Mus musculus [12]): 9650 ng·h/mL
41 | CCS(=O)(=O)c1ccc2oc(-c3ccccc3)nc2c1 | – | 69% | solubility kinetic [4]: 100 µM (≈ 28.7 µg/mL)
42 | CCS(=O)(=O)c1ccc2oc(-c3ccc4ccccc4c3)nc2c1 [EZUTROMID] | 1.8 µM | – | Activity (Mus musculus [1]): 143%; half-life [3]: 1.75 h; AUC [13]: 7000 ng·h/mL; solubility kinetic [4]: 3 µM (≈ 1.01 µg/mL); half-life [5]: 1.36 h; EC50 (Mus musculus [2]; h2k): 0.91 µM; Tmax [14]: 0.25 h; Cmax [15]: 1490 ng/mL
